High-throughput results deposited in PubChem BioAssay by several laboratories.
HMGR II inh: E. faecalis class II HMG-CoA reductase inhibition; purified E. faecalis HMGR, NADPH absorbance 340 nm kinetic; inhibition, % at 10 µM; actives 0.41% (n = 190,000);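 active = inhibition above a set limit, the median over all tested compounds plus 3 SD, cut at about 9.5% in these data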;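 also: enzyme runs in reverse so mevalonate oxidation gives rising NADPH absorbance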
PMI act hi M6P: increases human PMI activity with near-saturating mannose 6-phosphate | activation factor at 20 µM | P34949 | AID 1216 | coupled PMI enzyme assay, resazurin fluorescence, 20 min; active compounds read high; 1 = untreated enzyme, 0 = substrate-free blank | actives 0.34% (n = 190,000);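 active = activation factor of 2 or more at 20 µM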
Target sequence (P34949 whole entry, looked up): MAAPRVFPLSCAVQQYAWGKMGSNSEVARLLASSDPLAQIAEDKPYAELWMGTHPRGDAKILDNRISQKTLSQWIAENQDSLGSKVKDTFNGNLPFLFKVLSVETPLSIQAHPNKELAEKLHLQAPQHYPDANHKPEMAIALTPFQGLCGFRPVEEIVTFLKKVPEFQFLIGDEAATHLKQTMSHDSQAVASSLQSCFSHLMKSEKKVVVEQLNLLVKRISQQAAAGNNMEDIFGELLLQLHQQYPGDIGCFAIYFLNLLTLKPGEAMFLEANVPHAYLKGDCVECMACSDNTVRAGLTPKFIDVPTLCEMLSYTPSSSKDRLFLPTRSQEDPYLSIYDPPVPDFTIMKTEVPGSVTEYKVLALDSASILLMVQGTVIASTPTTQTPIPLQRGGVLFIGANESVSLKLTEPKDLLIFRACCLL
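Material: human phosphomannose isomerase with PGI, G6PDH, diaphorase coupling enzymes / Reagent: Man-6-P substrate 1.0 mM / Dosing: single compound dose of 20 µM, 1% DMSO final / Incubation: enzyme reaction with compound 20 min at room temperature / Signal: resorufin fluorescence (Ex 544/Em 590 nm) from resazurin via diaphorase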
Rad51 HR inh: Rad51 (human) homologous recombination inhibition; Q06609; hRad51 DNA strand exchange, fluorescence dequenching; AID 1385; actives 0.085% (n = 200,000); inhibition, % at 10 µM;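 active = inhibition above 40% at the single screening dose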
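Material: Human Rad51 nucleoprotein filaments preassembled on unlabelled ssDNA | Also added: Labelled 47-mer dsDNA for strand exchange | Dosing: Single dose, 10 µM final compound | Schedule: 30-min compound preincubation and 15-min exchange, both room temperature | Technique: Fluorescence dequenching at 485/520 nm | Measure: Percent inhibition relative to plate controls and blanks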
PMI act: increases human mannose-6-phosphate isomerase activity | P34949 | purified human PMI, coupled resazurin fluorescence, 20 min; active compounds read high; 1 = vehicle control, 0 substrate-free wells | activation factor at 20 µM | actives 0.005% (n = 190,000) | AID 1214;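 active = activation factor of 2 or more at 20 µM, relative to plate controls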
m-calpain inh: blocks pig calpain II enzyme activity; purified calpain II, fluorogenic peptide substrate, 30 min; inhibition, % at 16 µM; actives 0.37% (n = 220,000);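 active = inhibition above about 50%, limit read from the data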
Large screens that a line does not name were inactive. Compounds with a hit are over-represented: about 1.1% of the library has one in this group of screens.

COc1ccc(OC)c(NC(=O)COC(=O)CSc2ccc(Cl)cc2)c1	m-calpain inh 90.3
O=C(CCc1nnc(-c2ccsc2)o1)N1CCCCC1CCn1ccnc1 (stereo not given)	none
O=C(NCc1ccccc1Cl)c1ccc2c(=O)n(CCCN3CCCC3=O)c(=S)[nH]c2c1	none
COc1ccc(NC(=O)Cn2nnc(C(=O)Nc3ccccc3C)c2N)cc1	none
Cc1cccc(OCC(=O)NNC(=O)CCc2ccccc2)c1	HMGR II inh 53
CCOC(=O)C1=NNC2(CC(=O)N(c3cc(C)cc(C)c3)C2=O)C1 (stereo not given)	none (no result: HMGR II inh, PMI act hi M6P, PMI act)
Cc1ccc(NC2OC(CO)C(O)C2O)cc1[N+](=O)[O-] (stereo not given)	m-calpain inh 85
CC1(C)CC(NC(=O)C23CCC(C)(C2Br)C3(C)C)CC(C)(C)N1 (stereo not given)	none (no result: HMGR II inh, PMI act hi M6P, PMI act)
CCOC(=O)C1(Cc2ccc(Cl)cc2)CCN(C(=O)CCc2ccncc2)CC1	none (no result: Rad51 HR inh)
Cn1c(N)c(C(=O)COC(=O)C2CCCC2)c(=O)n(C)c1=O	none
Cc1cc(C)n(CC(O)COc2ccccc2C)n1 (stereo not given)	HMGR II inh 12
CC(=O)N1CC(=O)N=C1SCC(=O)Nc1nc(-c2ccccc2)c(-c2ccccc2)s1	none
Cc1ccc(C(=O)O/N=C/c2ccc3c(c2)OCO3)cc1	none
Cc1cc(C)cc(N=c2c([N+](=O)[O-])nn(-c3ccc4c(c3)OCCO4)n2O)c1	none
COc1ccc(C2C(C#N)=C(N)Oc3c2c(-c2ccccc2)nn3-c2ccccc2)c(OC)c1OC (stereo not given)	none
CC(=O)Nc1cc(C(N)=O)c(Cl)cc1Cl	none
O=C(COc1ccc(Cl)cc1[N+](=O)[O-])N1CCCCCC1	none
c1ccc(-c2csc(-n3cccn3)n2)cc1	none
O=C(CSc1nnc(COc2ccccc2Cl)o1)NC(=O)NCc1ccco1	none (no result: HMGR II inh, PMI act hi M6P, Rad51 HR inh, PMI act)
COc1ccccc1N1Cc2ccccc2C1	none
Cn1c(=O)n(C)c2cc([N+](=O)[O-])c(N3CCN(CCO)CC3)cc21	m-calpain inh 66.4 (no result: Rad51 HR inh)
FC(F)(F)c1cnc(Sc2ncn[nH]2)c(Cl)c1	none
O=C(Nc1ccc(N2CCOCC2)c(Cl)c1)c1ccc(F)cc1	none
Cc1ccc(C(C#N)c2ccc3c(C(F)(F)F)cc(C(F)(F)F)nc3n2)cc1 (stereo not given)	m-calpain inh 55 (no result: Rad51 HR inh)
O=C1NN=C(c2ccc(Cl)cc2)CC1c1cccc(Br)c1 (stereo not given)	m-calpain inh 54
CC1(C(=O)NCCN2CCOCC2)C=CC2(CCCCC2)N1C(=O)c1ccccc1 (stereo not given)	HMGR II inh 9.7
Cc1nc(C/C(=N\Nc2ccccc2)c2ccc(O)cc2O)cs1	PMI act hi M6P 2.1
Cc1ccc(C)c2nc(N3CCCC3)c(C#N)cc12	PMI act hi M6P 2
Cc1ccccc1NC(=O)COC(=O)CCc1ccccc1	m-calpain inh 64
CCOc1ccccc1C(=O)Nc1nnc(COC)s1	none
Cc1ccccc1NC(=O)Cn1nnc(C(=O)NCc2ccco2)c1N	HMGR II inh 13
CCCCCCCCC(=O)N/N=C(\C)c1cccnc1	PMI act hi M6P 2.3
CN(C)c1ccc(/C=C/c2cccc[n+]2[O-])cc1	none (no result: HMGR II inh, PMI act hi M6P, Rad51 HR inh, PMI act)
CCCCC(=O)C1=C(N2CCCC2)CC(C)(C)CC1=O	HMGR II inh 11.8 (no result: PMI act hi M6P, PMI act)
Cc1ccc(C(=O)CC2(O)C(=O)N(C)c3ccccc32)s1 (stereo not given)	HMGR II inh 14.3
c1ccc(-c2cn3nc(-c4ccccc4)cnc3n2)cc1	PMI act hi M6P 2.6
C/C(=N\Nc1ccc(Cl)c(Cl)c1)c1ccc(-n2ccnc2)cc1	PMI act hi M6P 2.6
Cc1cc(C(=O)NNC(=O)NC(C)C)no1	none (no result: HMGR II inh, PMI act hi M6P, PMI act)
Cc1cc([N+](=O)[O-])ccc1NC(=O)C[n+]1ccc(N(C)C)cc1	none
O=[N+]([O-])c1cc(Oc2cccnc2)cc([N+](=O)[O-])c1	none
C#CCOCCOCCOCCNc1nc(N2CCN(C(=O)C([C@@H](C)CC)n3cc(C(N)CO)nn3)CC2)nc(N2CCN(C(=O)[C@H](CCC(=O)O)n3cc(C(N)[C@H](C)CC)nn3)CC2)n1 (stereo not given in full)	none (no result: HMGR II inh, PMI act hi M6P, PMI act)
N#CC(c1ccccc1)c1ccc2c(C(F)(F)F)cc(C(F)(F)F)nc2n1 (stereo not given)	none
COc1cc(Cl)c(C)cc1NC(=O)CNC(C)c1ccccc1OC (stereo not given)	m-calpain inh 89.8
Cn1c(=O)c2c(nc(NCCOc3ccc(C(C)(C)C)cc3)n2C)n(C)c1=O	HMGR II inh 13 (no result: Rad51 HR inh)
COc1ccc(N=Cc2nc(-c3ccco3)oc2O)cc1	HMGR II inh 11
CN1C(CC(=O)Nc2ccc(Cl)cc2Cl)c2ccccc2CC1(C)C (stereo not given)	none (no result: HMGR II inh, PMI act hi M6P, PMI act)
COc1ccc(/C=N/Nc2nccnc2Cl)c(OC)c1	HMGR II inh 18
Cc1ccc(-c2cc(C(F)F)n3ncc(C(=O)Nc4ccc(S(=O)(=O)Nc5ccccc5C)cc4)c3n2)cc1	HMGR II inh 10
CC(C)C1Cc2c(sc3c2c(=O)n(-c2ccccc2)c2n[nH]c(=S)n32)CO1 (stereo not given)	none (no result: HMGR II inh, PMI act hi M6P, PMI act)
O=C(O)CC(Cc1ccc(Cl)cc1)C(=O)Nc1ccc([N+](=O)[O-])cc1 (stereo not given)	m-calpain inh 69
CC1(C)Cc2ccccc2C2CC(O)C(=O)N21 (stereo not given)	PMI act hi M6P 2
COc1ccc(NC(=O)C2CCCN(S(=O)(=O)c3cccc4cccnc34)C2)c(OC)c1 (stereo not given)	m-calpain inh 124
CCc1ccc(/C(C)=N\Nc2ccc([N+](=O)[O-])cc2)cc1	none
Cc1c(Cl)c(-c2n[nH]c(=S)n2-c2ccc(F)cc2)nn1C	HMGR II inh 11
CCC(NC(=O)c1ccccc1NC(=O)c1ccccc1)C(=O)NNC(=O)c1cccnc1 (stereo not given)	none (no result: HMGR II inh, PMI act hi M6P, PMI act)
O=C(Cc1ccc([N+](=O)[O-])cc1)Nc1ccc(Cl)cc1	none
O=[N+]([O-])c1ccc(/C=N/NS(=O)(=O)c2ccc(Cl)cc2)o1	PMI act hi M6P 2.2
On1onc2c3cc(-c4ccccc4)nc3ccc21	m-calpain inh 82.5 (no result: Rad51 HR inh)
COc1ccccc1C(=O)NNC(=O)c1ccc(NC(=O)CC(C)C)cc1	none (no result: Rad51 HR inh)
Cc1ccc(N2C(=O)CC(Nc3ccc(Cl)c(S(=O)(=O)N(C)C)c3)C2=O)c(C)c1 (stereo not given)	none
CC1CCCC2(C1)NC(=S)N(c1ccccc1)N2 (stereo not given)	PMI act hi M6P 2.7
CCOc1ccc(NC(=O)Nc2cccn(Cc3ccccc3)c2=O)cc1	Rad51 HR inh 41
CC(=O)c1cccc(NC(=O)C2CCCN(S(=O)(=O)c3cccc4cccnc34)C2)c1 (stereo not given)	none
O=C(CN1CCC(n2nnc3cc(F)ccc32)CC1)NCc1ccco1	none
CNS(=O)(=O)c1ccc(NS(=O)(=O)c2ccccc2F)cc1	none
